EBNA-1 inh: EBNA-1 DNA-binding inhibitors, primary screen, biochemical, fluorescence polarization; AID 1950, 2009; actives 0.34% (n = 300,000); inhibition, % at 14.8 µM; in the data active = inhibition above about 28%
PREPL inh: PREPL enzyme inhibitors, primary screen, biochemical, fluorescence polarization | recombinant PREPL, fluorescence polarization activity-based probe | inhibition, % at 5.96 µM | actives 0.68% (n = 320,000) | AID 2751, 2010;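 note: 0% = enzyme with DMSO and 100% = wells lacking enzyme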
UBC13 polyUb: UBC13 polyubiquitin chain formation inhibitors, primary screen, biochemical, TR-FRET, uHTS | inhibition, % at 20 µM | actives 0.47% (n = 330,000) | AID 485273, 2010; in the data active = inhibition above about 45%, passing the limit was not always enough
Target sequence (P61088 whole entry, looked up): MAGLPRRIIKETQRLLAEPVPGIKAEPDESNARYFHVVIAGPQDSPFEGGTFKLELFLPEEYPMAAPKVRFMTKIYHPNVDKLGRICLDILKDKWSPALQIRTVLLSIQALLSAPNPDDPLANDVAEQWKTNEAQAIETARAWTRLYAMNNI
ZTA DNA inh: blocks Epstein-Barr virus ZTA, an EBNA-1 counter-screen. actives 0.15% (n = 320,000). P03206. inhibition, % at 11 µM. AID 2234. ZTA-DNA binding, fluorescence polarization; in the data active = inhibition above about 33%
Apaf1 inhib: inhibitors of human Apaf-1 apoptosome, primary screen, biochemical, DEVD-Rh110 fluorescence, uHTS; inhibition, % at 20 µM; AID 489030, 2010; actives 0.71% (n = 330,000); reconstituted apoptosome caspase-3 activity; active = inhibition of at least 40% at 20 µM;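 note: plate controls were DMSO wells for no effect and DEVD-CHO caspase inhibitor wells for full effect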
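detection = Rh110 fluorescence intensity | test system = biochemical Apaf-1 apoptosome reconstitution | also added = cytochrome c and DEVD-Rh110 substrate | schedule = 30 min plus 50 min, RT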
PREPL confirm: human PREPL enzyme inhibitors, confirmation, biochemical, fluorescence polarization. actives 67% (n = 2,000). AID 2803, 2010. shares compounds with PREPL inh. recombinant PREPL, fluorescence polarization activity probe. inhibition, % at 5.96 µM;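 note: 0% = protein with DMSO and 100% = wells lacking protein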
Casp3 counter: CASP3 inhibitor validation, counterassay for project on UBE2N polyubiquitination blockers, biochemical, one dose; Recombinant caspase-3, Caspase-Glo 3/7 luminescence, 60 min; actives 4% (n = 1,400); shares compounds with UBC13 polyUb; inhibition, % at 20 µM;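 active = mean inhibition across replicates above about 26%, limit read from the data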;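 note: plate controls were DMSO with caspase-3 for no effect and DMSO wells lacking enzyme for full effect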
Target sequence (P42574 whole entry, looked up): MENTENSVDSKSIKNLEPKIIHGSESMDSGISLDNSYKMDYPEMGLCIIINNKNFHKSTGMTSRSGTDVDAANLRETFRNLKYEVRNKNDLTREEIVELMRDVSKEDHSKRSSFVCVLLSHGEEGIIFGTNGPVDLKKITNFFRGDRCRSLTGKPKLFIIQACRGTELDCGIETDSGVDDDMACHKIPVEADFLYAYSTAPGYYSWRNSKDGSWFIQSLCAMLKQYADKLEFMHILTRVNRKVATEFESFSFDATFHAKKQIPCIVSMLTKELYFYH
UBC13 confirm: UBC13 polyubiquitination inhibitors, single-point retest, confirmation, biochemical, TR-FRET, single concentration; shares compounds with UBC13 polyUb; inhibition, % at 10 µM; actives 68% (n = 1,400); in the data active = inhibition above about 45%
Apaf-1 inh conf2: Apaf-1 inhibitors, single-dose retest, confirmation, biochemical, fluorescence, DEVD-Rh110, 20 µM; shares compounds with Apaf1 inhib; reconstituted apoptosome, caspase-3 DEVD-Rh110 fluorescence; inhibition, % at 20 µM; actives 25% (n = 1,800); AID 504614, 2011;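 active = mean inhibition of at least 40% at 20 µM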;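 note: plate controls were DMSO wells for no effect and DEVD-CHO caspase inhibitor control wells for full effect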
Rh110 interf inh: Rh110 fluorescence interference by putative Apaf-1 inhibitors, confirmation, artefact control for Apaf-1 inhibitor project, biochemical, 20 µM; shares compounds with Apaf1 inhib; quenched caspase reaction; activation (fluorescence interference), % at 20 µM; 1,800 tested, under 10 active; AID 504615, 2011;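 active = signal rise of 40% or more at 20 µM, treated as a fluorescence artifact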
Fluor interf inh: fluorescence interference of Apaf-1 inhibitor hits, dose response, artefact control for Apaf-1 inhibitor project. shares compounds with Apaf1 inhib. fluorescence interference counterscreen, Apaf-1 assay format. IC50, µM. 460 tested, under 10 active. AID 588538, 2011; call rule not given here
* marks the source's active call; other numbers are inactive results; · = not tested or not shown. In the library only some 1.7% were active in any assay of this set; here they are far more common. Cut-off read from the data, not from the text of the source, unless noted: active = inhibition above about 43%; inactive = the rest.

SMILES	EBNA-1 inh	PREPL inh	UBC13 polyUb	ZTA DNA inh	Apaf1 inhib	PREPL confirm	Casp3 counter	UBC13 confirm	Apaf-1 inh conf2	Rh110 interf inh	others
Cc1cc(N)ccc1-n1c(C)ccc1C	29*	59*	-4	55*	10	11	·	·	·	·
N#C/C(=C\Nc1ccccc1O)c1nc2ccccc2o1	5	48*	·	-11	·	36	·	·	·	·
COC(=O)CCC(=O)OC1(C)C(=O)C2=CN(CC3CC3)C(c3ccc(OC)cc3)=CC2=C(Br)C1=O (stereo not given)	8	69*	-87	-6	66*	56*	·	·	64*	6	Fluor interf inh=>100
O=C(NCCc1ccccc1)c1ccc2nc(-c3ccco3)c(-c3ccco3)nc2c1	-2	74*	-43	-2	46*	74*	·	·	29	7
CCN(CC)S(=O)(=O)c1ccc(-c2csc(C)n2)s1	-12	-4	-1	-10	-2	·	·	·	·	·
Cc1ccc(Nc2nc(NCCO)c3ccccc3n2)cc1C	3	56*	52*	7	20	50*	2	82*	·	·
C#CCOCCOCCOCCNc1nc(N2CCN(C(=O)C(Cc3ccc(O)cc3)n3cc(C(N)CC(C)C)nn3)CC2)nc(N2CCN(C(=O)C(Cc3cc4ccccc4[nH]3)n3cc(C(N)Cc4ccc(O)cc4)nn3)CC2)n1 (stereo not given)	2	52*	78*	1	35	51*	-1	59*	·	·
O=C1NC(=S)S/C1=C\c1coc2ccccc2c1=O	-10	6	-5	7	20	·	·	·	·	·
CCN(CC)CCOC(c1ccccc1)c1ccc(C)cc1 (stereo not given)	-1	-16	2	7	-1	·	·	·	·	·
O=C(c1ccccc1)c1ccc2nc(-c3ccco3)c(-c3ccco3)nc2c1	1	62*	32	4	41*	51*	·	·	27	8
CC(C)C[C@@H]1CN=C(N)N1C[C@@H]1CCCN1C[C@H](C)N1C[C@@H](Cc2ccccc2)N(CCCC2CCCC2)C1=N	·	52*	61*	·	55*	43	-5	64*	5	2
CCn1c2ccccc2c2cc(CNCc3ccc(OC)cc3OC)ccc21	1	49*	34	-4	13	51*	·	·	·	·
CC(=O)c1ccc(NC(=S)N2CCN(CCN3C(=O)c4cccc5cccc(c45)C3=O)CC2)cc1	-2	16	-5	-8	11	·	·	·	·	·
C#CCOCCOCCOCCNc1nc(N2CCN(C(=O)[C@H](CCCCN)n3cc([C@@H](N)C(C)CC)nn3)CC2)nc(N2CCN(C(=O)[C@H](Cc3cc4ccccc4[nH]3)n3cc([C@@H](N)CC(C)C)nn3)CC2)n1 (stereo not given in full)	0	58*	100*	-8	-2	58*	-2	116*	·	·
CCC1(O)CC(C(=O)OC)=NN1C(=O)c1ccccc1 (stereo not given)	2	7	5	-6	-18	·	·	·	·	·
O=C(CN1C(=O)NC2(CCCCC2)C1=O)NNC(=O)C1CC1	·	-5	-7	14	-3	·	·	·	·	·
N#Cc1sc2nc(C3CC3)cc(-c3ccccc3)c2c1N	-3	11	21	8	30	·	·	·	·	·
CC(=O)N1CCN(c2ccc(NCc3ccc(-c4cccc(Cl)c4)o3)cc2)CC1	·	55*	-2	·	43*	68*	·	·	19	5
Cc1cccc(C)c1NC(=O)COC(=O)c1ccc2c(c1)OCO2	-2	7	-6	4	10	·	·	·	·	·
O=C1NN(c2ccccc2)C(=O)/C1=C\c1cccc(OC(=O)c2cccs2)c1	4	57*	-19	10	28	34	·	·	·	·
CC(C)C(=O)Nc1ccc2nn(-c3ccc(F)cc3)nc2c1	7	6	11	-5	-95	·	·	·	·	·
CC1CCC(C(C)C)C(OC(=O)Cn2c(-c3ccc(Br)cc3)[n+](C)c3ccccc32)C1 (stereo not given)	-6	49*	55*	-4	29	44*	1	78*	·	·
Clc1ccc(-c2nc3cnccn3c2Nc2ccc3c(c2)OCO3)cc1	-8	25	12	0	16	·	·	·	·	·
Cc1cccc(C)c1NC(=O)COC(=O)C1Cc2ccccc2CN1C(=O)c1ccccc1 (stereo not given)	10	3	-8	4	6	·	·	·	·	·
Oc1c(Br)cc(Br)cc1/C=N/c1nccs1	·	3	-6	15	8	·	·	·	·	·
COc1cc2c(C#N)c(N3CCc4ccccc4C3)nc(N)c2c(N)n1	-17	49*	-4	-9	94*	54*	·	·	35	8
O=C(NC1CCCC1)c1ccc2nc(-c3ccco3)c(-c3ccco3)nc2c1	14	62*	-10	13	44*	34	·	·	19	-2

Screens: PubChem, several laboratories
